Reference: ChEMBL document CHEMBL1138476 (J Med Chem, 2009)

Key:
[1] = Lipophilicity log P of the compound; assay type: physicochemical; conditions: octanol/water
[2] = Aqueous solubility at pH 7; assay type: physicochemical; conditions: aqueous medium
[3] = target: T1, Corticotropin-releasing factor receptor 1 (Rattus norvegicus, UniProt P35353); assay: Displacement of [125I]Tyro-rat/human CRF from CRF1 receptor in rat cortical membrane by gamma counting; assay type: cell membranes
T1 sequence (P35353 whole entry): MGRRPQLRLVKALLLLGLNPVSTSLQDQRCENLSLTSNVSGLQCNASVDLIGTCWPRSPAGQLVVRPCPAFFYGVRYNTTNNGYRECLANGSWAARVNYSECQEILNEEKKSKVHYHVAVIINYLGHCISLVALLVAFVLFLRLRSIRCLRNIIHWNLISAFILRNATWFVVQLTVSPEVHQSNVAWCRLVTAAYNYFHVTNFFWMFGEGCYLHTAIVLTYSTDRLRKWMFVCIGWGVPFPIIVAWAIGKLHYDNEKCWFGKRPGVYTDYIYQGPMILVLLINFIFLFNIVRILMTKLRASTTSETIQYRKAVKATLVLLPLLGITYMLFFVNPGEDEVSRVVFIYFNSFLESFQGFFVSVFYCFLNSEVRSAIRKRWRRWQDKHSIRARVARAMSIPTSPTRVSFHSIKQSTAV
How it was run: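 Binding to CRF receptors in rat cortical homogenate.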

[4] = Half life in Beagle dog by discrete dosing; assay type: ADME, organism-based, Canis lupus familiaris; conditions: in vivo
[5] = target: T1, Corticotropin-releasing factor receptor 1; assay: Agonist activity at CRF1 receptor in rat pituitary cells
[6] = AUC in Beagle dog at 1 mg/kg, po by cassette dosing; assay type: ADME, organism-based, Canis lupus familiaris; parameters: dose 1 mg/kg, route oral; conditions: plasma
[7] = Cmax in Beagle dog at 1 mg/kg, po by cassette dosing; assay type: ADME, organism-based, Canis lupus familiaris; parameters: dose 1 mg/kg, route oral; conditions: in vivo
[8] = Half life in Beagle dog at 1 mg/kg, po by cassette dosing; assay type: ADME, organism-based, Canis lupus familiaris; parameters: dose 1 mg/kg, route oral; conditions: in vivo
[9] = Aqueous solubility at pH 7.4; assay type: physicochemical; conditions: aqueous medium
How it was run: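 Solubility measured in water at pH 7.4.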

[10] = Solubility in dilute HCl at pH 2.3; assay type: physicochemical
[11] = Clearance in rat at 1 mg/kg, iv and 5 mg/kg, po; assay type: ADME, organism-based; conditions: in vivo
How it was run: (§1)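 Rats (n = 3) received 1 mg/kg iv in 10% DMAC, 70% propylene glycol and deionized water, or 5 mg/kg orally in 0.5% methylcellulose.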

[12] = Volume of distribution at steady state in rat at 1 mg/kg, iv and 5 mg/kg, po; assay type: ADME, organism-based; conditions: in vivo, read-out: Vdss
How it was run: (§2)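 Rats (n = 3) dosed iv at 1 mg/kg in 10% DMAC, 70% propylene glycol and deionized water, and orally at 5 mg/kg in 0.5% methylcellulose.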

[13] = Cmax in rat at 5 mg/kg, po; assay type: ADME, organism-based; parameters: dose 5 mg/kg, route oral; conditions: in vivo; how it was run: as §1
[14] = Tmax in rat at 5 mg/kg, po; assay type: ADME, organism-based; parameters: dose 5 mg/kg, route oral; conditions: in vivo; how it was run: as §2
[15] = Oral bioavailability in rat at 5 mg/kg; assay type: ADME, organism-based; conditions: in vivo
How it was run: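 Rats (n = 3) were dosed at 1 mg/kg iv in 10% DMAC, 70% propylene glycol and deionized water, and at 5 mg/kg po in 0.5% methylcellulose.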

[16] = AUC (0 to infinity) in chimpanzee at 0.5 mg/kg, iv; assay type: ADME, organism-based, Pan troglodytes; parameters: time infinity, dose 0.5 mg/kg, route intravenous; conditions: plasma
How it was run: (§3)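 Chimpanzee PK. Oral: 1 mg/kg in two alert animals, given as a 1 mg/mL suspension in 50–50 (v/v) 0.5% methylcellulose/Tang orange juice with 1% Tween-80. IV: 0.5 mg/kg in one animal in 10% DMAC, 70% propylene glycol and deionized water, infused over 10 min (0.2 mL/kg). EDTA blood was taken predose and at 2–96 h; iv sampling added 6, 15 and 30 min.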

[17] = AUC (0 to infinity) in chimpanzee at 1 mg/kg, po; assay type: ADME, organism-based, Pan troglodytes; parameters: time infinity, dose 1 mg/kg, route oral; conditions: plasma; how it was run: as §3
[18] = Cmax in chimpanzee at 1 mg/kg, po; assay type: ADME, organism-based, Pan troglodytes; parameters: dose 1 mg/kg, route oral; conditions: in vivo; how it was run: as §3
[19] = Clearance in chimpanzee at 0.5 mg/kg, iv; assay type: ADME, organism-based, Pan troglodytes; parameters: dose 0.5 mg/kg, route intravenous; conditions: in vivo; how it was run: as §3
[20] = Volume of distribution at steady state in chimpanzee at 0.5 mg/kg, iv; assay type: ADME, organism-based, Pan troglodytes; parameters: dose 0.5 mg/kg, route intravenous; conditions: in vivo, read-out: Vdss
How it was run: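 Single chimpanzee given 0.5 mg/kg iv over 10 min (0.2 mL/kg) in 10% DMAC, 70% propylene glycol and deionized water. EDTA blood taken predose, at 6, 15 and 30 min, and at 2 to 96 h.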

[21] = Elimination half life in chimpanzee at 0.5 mg/kg, iv; assay type: ADME, organism-based, Pan troglodytes; parameters: dose 0.5 mg/kg, route intravenous; conditions: in vivo, read-out: beta t1/2 (converted)
How it was run: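 One chimpanzee received 0.5 mg/kg iv over 10 min (0.2 mL/kg) in 10% DMAC, 70% propylene glycol and deionized water. Blood was drawn into EDTA predose and at 6, 15, 30 min and 2, 4, 6, 9, 12, 24, 36, 48, 72 and 96 h.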

[22] = Elimination half life in chimpanzee at 1 mg/kg, po; assay type: ADME, organism-based, Pan troglodytes; parameters: dose 1 mg/kg, route oral; conditions: in vivo, read-out: beta t1/2 (converted)
How it was run: (§4)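 Two alert chimpanzees were given 1 mg/kg po as a 1 mg/mL suspension in 50:50 (v/v) 0.5% methylcellulose and Tang orange juice containing 1% Tween-80. EDTA blood was taken predose and at 2–96 h. Bioavailability was calculated against a 0.5 mg/kg iv dose given to one animal.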

[23] = Oral bioavailability in chimpanzee at 1 mg/kg; assay type: ADME, organism-based, Pan troglodytes; conditions: in vivo; how it was run: as §4
Rattus norvegicus [24] = assay: Toxicity in rat assessed as total distance traveled at 3 mg/kg, po after 1 hr by spontaneous locomotor test; assay type: organism-based; parameters: dose 3 mg/kg, route oral; conditions: in vivo
How it was run: (§5)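 Rat spontaneous locomotor activity test with oral dosing in 0.25% Methocel 1 h before testing, at doses up to 100 mg/kg. Values are mean ± SEM, with N rats per group, compared with the vehicle (zero-dose) group.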

Rattus norvegicus [25] = assay: Toxicity in rat assessed as total distance traveled at 10 mg/kg, po after 1 hr by spontaneous locomotor test; assay type: functional; how it was run: as §5
Rattus norvegicus [26] = assay: Toxicity in rat assessed as total distance traveled at 30 mg/kg, po after 1 hr by spontaneous locomotor test; assay type: functional; how it was run: as §5
Rattus norvegicus [27] = assay: Toxicity in rat assessed as total distance traveled at 100 mg/kg, po after 1 hr by spontaneous locomotor test; assay type: organism-based; parameters: dose 100 mg/kg, route oral; conditions: in vivo; how it was run: as §5
Rattus norvegicus [28] = assay: Toxicity in rat assessed as time spent on rotarod at 3 mg/kg, po after 1 hr by rotarod test; assay type: organism-based; parameters: dose 3 mg/kg, route oral; conditions: in vivo
How it was run: (§6)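 Rats, n = 8 per dose, dosed po in 0.25% Methocel 1 h before testing, at 0, 1.0, 3.0, 10, 30 and 100 mg/kg. Read-out is time on rotorod (s), mean ± SEM, compared with the vehicle (zero-dose) group.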

Rattus norvegicus [29] = assay: Toxicity in rat assessed as time spent on rotarod at 10 mg/kg, po after 1 hr by rotarod test; assay type: organism-based; parameters: dose 10 mg/kg, route oral; conditions: in vivo; how it was run: as §6
Rattus norvegicus [30] = assay: Toxicity in rat assessed as time spent on rotarod at 30 mg/kg, po after 1 hr by rotarod test; assay type: organism-based; parameters: dose 30 mg/kg, route oral; conditions: in vivo; how it was run: as §6

## CCCCN(CC)c1nc(C)nc2c1c(C)cn2-c1c(C)cc(C)cc1C.Cl
[1]
  logP: > 5
[2]
  solubility: < 1 µg/mL

## CCN(C)c1nc(C)nc2c(-c3ccc(OC)nc3C)c(C)nn12
[3]
  IC50: 81.6 nM

## CCN(CCOC)c1nc(C)nc2c(-c3ccc(OC)nc3C)c(C)nn12
[3]
  IC50: 6.6 nM

## CCCN(CC1CC1)c1nc(C)nc2c(-c3ccc(OC)nc3C)c(C)nn12
[3]
  IC50: 1.6 nM

## COCCN(CCOC)c1nc(C)nc2c(-c3ccc(OC)cc3C)c(C)nn12.O=S(=O)(O)c1ccccc1
[4]
  half-life: 27 h
[5]
  IC50: 72.9 nM
[1]
  logP: 4.76
[6]
  AUC: 1.66 µM·h
[7]
  Cmax: 369 nM
[8]
  half-life: 10.1 h
[9]
  solubility: < 1 µg/mL
[10]
  solubility: 2500 µg/mL
[11]
  clearance: 20 mL/min/kg
[12]
  Vd: 14.6 L/kg
[13]
  Cmax: 851 nM
[14]
  Tmax: 0.5 h
[15]
  bioavailability: 51%
[16]
  AUC(0-inf): 2.04 µM·h
[17]
  AUC(0-inf): 0.212 µM·h
[18]
  Cmax: 27 nM
[19]
  clearance: 10.2 mL/min/kg
[20]
  Vd: 9.52 L/kg
[21]
  half-life: 20.2 h
[22]
  half-life: 16.5 h
[23]
  bioavailability: 5.2%

## COCCN(CCOC)c1nc(C)nc2c(-c3cnc(N(C)C)cc3C)c(C)nn12
[3]
  IC50: 91.9 nM

## COCCN(CC1CC1)c1nc(C)nc2c(-c3ccc(OC)nc3C)c(C)nn12
[3]
  IC50: 3.1 nM
[6]
  AUC: 1.73 µM·h
[7]
  Cmax: 314 nM
[8]
  half-life: 11.4 h

## CCCCN(CCC)c1nc(C)nc2c(-c3ccc(OC)nc3C)c(C)nn12
[3]
  IC50: 2.4 nM

## CCC(CC)Nc1nc(C)nc2c(-c3cnc(OC)cc3C)c(C)nn12
[3]
  IC50: 3 nM

## CCN(CC)c1nc(C)nc2c(-c3c(C)cc(N(C)C)nc3C)c(C)nn12
[3]
  IC50: 58 nM

## CCCC(C)Nc1nc(C)nc2c(-c3ccc(OC)nc3C)c(C)nn12 (stereo unspecified)
[3]
  IC50: 3.5 nM
[6]
  AUC: 0.955 µM·h
[7]
  Cmax: 156 nM
[8]
  half-life: 11.8 h

## CCCCC(C)Nc1nc(C)nc2c(-c3ccc(OC)nc3C)c(C)nn12 (stereo unspecified)
[3]
  IC50: 5.1 nM

## CCC(CC)Nc1nc(C)nc2c(-c3cnc(N(C)C)cc3C)c(C)nn12
[3]
  IC50: 24.8 nM

## CCC(CC)Nc1nc(C)nc2c(-c3ccc(OC)nc3C)c(C)nn12
[3]
  IC50: 3.1 nM

## CCC[C@H](C)Nc1nc(C)nc2c(-c3ccc(OC)nc3C)c(C)nn12
[3]
  IC50: 4.5 nM

## CNC1=Nc2ccc(Cl)cc2C(c2ccccc2)=[N+]([O-])C1 [CHLORDIAZEPOXIDE]
Rattus norvegicus [24]
  Activity: 4624 cm
Rattus norvegicus [25]
  Activity: 3981 cm
Rattus norvegicus [26]
  Activity: 2162 cm
Rattus norvegicus [27]
  Activity: 1062 cm
Rattus norvegicus [28]
  Time: 227 s
Rattus norvegicus [29]
  Time: 128 s
Rattus norvegicus [30]
  Time: 114 s

## CCCCN(CC)c1nc(C)nc2c(-c3c(C)cc(N(C)C)nc3C)c(C)nn12
[3]
  IC50: 32.8 nM

## CCCN(C)c1nc(C)nc2c(-c3ccc(OC)nc3C)c(C)nn12
[3]
  IC50: 17.6 nM
